In brackets after ≈: the same amount, converted by molar mass. Activity calls are given as the source filed them. The calls are words filed in the database; no cut-off is given here.
How the values were obtained:
Enterococcus faecium [1] = experiment: Inhibition of carbonic anhydrase in Enterococcus faecium NR-31971 assessed as antibacterial activity incubated for 18 to 20 hrs in presence of ambient air by CLSI protocol based broth microdilution assay; conditions: time hrs 18-20
In short: (§1)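 CLSI broth microdilution: inoculum about 5 × 10⁵ CFU/mL in trypticase soy broth with serial dilutions of agents. Paired plates incubated at 37 °C for 18–20 h, one set in ambient air ("normal"), the other under 5% CO₂. MIC is the lowest concentration completely inhibiting visible growth.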

Enterococcus faecium [2] = experiment: Inhibition of carbonic anhydrase in Enterococcus faecium NR-31972 assessed as antibacterial activity incubated for 18 to 20 hrs in presence of ambient air by CLSI protocol based broth microdilution assay; conditions: time hrs 18-20; in short: as §1
Enterococcus faecium [3] = experiment: Inhibition of carbonic anhydrase in Enterococcus faecium HM-965 assessed as antibacterial activity incubated for 18 to 20 hrs in presence of ambient air by CLSI protocol based broth microdilution assay; conditions: time hrs 18-20; in short: as §1
Enterococcus faecalis [4] = experiment: Inhibition of carbonic anhydrase in Enterococcus faecalis HM-334 assessed as antibacterial activity incubated for 18 to 20 hrs in presence of ambient air by CLSI protocol based broth microdilution assay; conditions: time hrs 18-20; in short: as §1
Enterococcus faecium [5] = experiment: Inhibition of carbonic anhydrase in Enterococcus faecium ATCC 700221 assessed as antibacterial activity incubated for 18 to 20 hrs in presence of ambient air by CLSI protocol based broth microdilution assay; conditions: time hrs 18-20; in short: as §1
Enterococcus faecium [6] = experiment: Inhibition of carbonic anhydrase in Enterococcus faecium NR-31971 assessed as antibacterial activity incubated for 18 to 20 hrs in presence of 5% CO2 by CLSI protocol based broth microdilution assay; conditions: time hrs 18-20; in short: as §1
Enterococcus faecium [7] = experiment: Inhibition of carbonic anhydrase in Enterococcus faecium NR-31972 assessed as antibacterial activity incubated for 18 to 20 hrs in presence of 5% CO2 by CLSI protocol based broth microdilution assay; conditions: time hrs 18-20; in short: as §1
Enterococcus faecium [8] = experiment: Inhibition of carbonic anhydrase in Enterococcus faecium HM-965 assessed as antibacterial activity incubated for 18 to 20 hrs in presence of 5% CO2 by CLSI protocol based broth microdilution assay; conditions: time hrs 18-20; in short: as §1
Enterococcus faecalis [9] = experiment: Inhibition of carbonic anhydrase in Enterococcus faecalis HM-334 assessed as antibacterial activity incubated for 18 to 20 hrs in presence of 5% CO2 by CLSI protocol based broth microdilution assay; conditions: time hrs 18-20; in short: as §1
Enterococcus faecium [10] = experiment: Inhibition of carbonic anhydrase in Enterococcus faecium ATCC 700221 assessed as antibacterial activity incubated for 18 to 20 hrs in presence of 5% CO2 by CLSI protocol based broth microdilution assay; conditions: time hrs 18-20; in short: as §1
Enterococcus faecium [11] = experiment: Bacteriostatic activity against Enterococcus faecium ATCC 700221 assessed as reduction in bacterial burden at 5 times MIC preincubated for 24 hrs followed by replating on soya agar plates and measured after 16 hrs by time-kill assay; type: functional, organism-based
In short: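 E. faecium ATCC 700221 overnight culture diluted in trypticase soy broth to 3.5 × 10⁶ CFU/mL. […] Samples taken at 2, 4, 6, 8, 12 and 24 h, diluted in PBS and plated on trypticase soy agar. Colonies counted after 16 h at 37 °C. Detection limit 100 CFU/mL. Two-way ANOVA with Dunnett's test.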

[12] = Apparent permeability across apical to basolateral side in human Caco2 cells; type: ADME, cell-based; conditions: caco-2
In short: (§2)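 Bi-directional Caco-2 monolayer permeability, run at Eurofins: donor at pH 6.5, receiver at pH 7.4, both A→B and B→A. Papp derived from receiver concentration at the end point, incubation time, monolayer area and mid-point donor concentration. Concentrations taken as peak areas.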

[13] = Apparent permeability across basolateral to apical side in human Caco2 cells; type: ADME, cell-based; conditions: caco-2; in short: as §2
Enterococcus faecium [14] = experiment: Antibacterial activity against Enterococcus faecium ATCC 700221 by CLSI protocol based assay; type: functional
In short: (§3)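 Broth microdilution per CLSI. Strains grown aerobically overnight on trypticase soy agar at 37 °C. Inoculum set to 0.5 McFarland, diluted in trypticase soy broth to about 5 × 10⁵ CFU/mL. Agents serially diluted, plates incubated aerobically at 37 °C for 18–20 h. MIC is the lowest concentration with no visible growth. Compound stocks 10 mg/mL in DMSO.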

Enterococcus faecium [15] = experiment: Antibacterial activity against Enterococcus faecium HM965 incubated for 18 to 20 hrs under aerobic condition by CLSI protocol based broth microdilution assay; type: functional; conditions: time hrs 18-20; in short: as §3
Enterococcus faecium [16] = experiment: Antibacterial activity against Enterococcus faecium HM968 incubated for 18 to 20 hrs under aerobic condition by CLSI protocol based broth microdilution assay; type: functional; conditions: time hrs 18-20; in short: as §3
Enterococcus faecium [17] = experiment: Antibacterial activity against Enterococcus faecium NR-28978 incubated for 18 to 20 hrs under aerobic condition by CLSI protocol based broth microdilution assay; type: functional; conditions: time hrs 18-20; in short: as §3
Enterococcus faecium [18] = experiment: Antibacterial activity against Enterococcus faecium NR-31903 incubated for 18 to 20 hrs under aerobic condition by CLSI protocol based broth microdilution assay; type: functional; conditions: time hrs 18-20; in short: as §3
Enterococcus faecium [19] = experiment: Antibacterial activity against Enterococcus faecium NR-32065 incubated for 18 to 20 hrs under aerobic condition by CLSI protocol based broth microdilution assay; type: functional; conditions: time hrs 18-20; in short: as §3
Enterococcus faecium [20] = experiment: Antibacterial activity against Enterococcus faecium NR-31914 incubated for 18 to 20 hrs under aerobic condition by CLSI protocol based broth microdilution assay; type: functional; conditions: time hrs 18-20; in short: as §3
Enterococcus faecium [21] = experiment: Antibacterial activity against Enterococcus faecium NR-31916 incubated for 18 to 20 hrs under aerobic condition by CLSI protocol based broth microdilution assay; type: functional; conditions: time hrs 18-20; in short: as §3
Enterococcus faecium [22] = experiment: Antibacterial activity against Enterococcus faecium NR-32052 incubated for 18 to 20 hrs under aerobic condition by CLSI protocol based broth microdilution assay; type: functional; conditions: time hrs 18-20; in short: as §3
Enterococcus faecium [23] = experiment: Antibacterial activity against Enterococcus faecium NR-31971 incubated for 18 to 20 hrs under aerobic condition by CLSI protocol based broth microdilution assay; type: functional; conditions: time hrs 18-20; in short: as §3
Enterococcus faecalis [24] = experiment: Antibacterial activity against Enterococcus faecalis HM-335 incubated for 18 to 20 hrs under aerobic condition by CLSI protocol based broth microdilution assay; type: functional; conditions: time hrs 18-20; in short: as §3
Enterococcus faecalis [25] = experiment: Antibacterial activity against Enterococcus faecalis HM-334 incubated for 18 to 20 hrs under aerobic condition by CLSI protocol based broth microdilution assay; type: functional; conditions: time hrs 18-20; in short: as §3
Enterococcus faecalis [26] = experiment: Antibacterial activity against Enterococcus faecalis NR-31975 incubated for 18 to 20 hrs under aerobic condition by CLSI protocol based broth microdilution assay; type: functional, organism-based; conditions: time hrs 18-20; in short: as §3
Enterococcus faecalis [27] = experiment: Antibacterial activity against Enterococcus faecalis NR-31970 incubated for 18 to 20 hrs under aerobic condition by CLSI protocol based broth microdilution assay; type: functional, organism-based; conditions: time hrs 18-20; in short: as §3
Caco-2 = experiment: Cytotoxicity against human Caco2 cells at 128 ug/ml incubated for 2 hrs by MTS assay; type: cell-based; conditions: caco-2, 2 h, dose 128 µg/ml
In short: (§4)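 Caco-2 cells maintained in DMEM with 10% FBS, non-essential amino acids and penicillin-streptomycin at 37 °C, 5% CO₂. Compound exposure for 2 h in serum-free medium at several concentrations; DMSO-matched controls. Viability expressed relative to DMSO controls (mean ± SD), and CC₅₀ derived.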

[28] = Cytotoxicity against human Caco2 cells incubated for 2 hrs by MTS assay; type: cell-based; conditions: Caco-2 cells; in short: as §4
[29] = Aqueous solubility of compound in pH 7.4 PBS measured at 24 hrs by HPLC analysis; type: physicochemical; conditions: buffer, pH 7.4, 24 h
In short: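 HPLC principal-peak area of the buffer sample compared with a 200 μM calibration standard in methanol/water 60/40.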

[30] = Metabolic stability in human liver microsomes assessed as compound remaining measured after 60 mins; type: ADME, Microsome; conditions: 1 h
In short: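 Human liver microsomes at 0.1 mg/mL, 37 °C. Percent parent remaining at 60 min, mean of 2 replicates.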

[31] = Half life in human liver microsomes after 60 mins; type: ADME, Microsome; conditions: 1 h
[32] = Tmax in ICR mouse at 10 mg/kg, po administered via gavage and measured after 10 to 1440 mins by LC/MS/MS analysis; type: ADME, organism-based; conditions: in vivo, time 10-1440 min
In short: (§5)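 Male ICR mice, 10 mg/kg single oral gavage; n = 3 mice per time point, 8 time points from 10 to 1440 min. Plasma taken by cardiac puncture and mixed with buffer containing oxybutynin internal standard. Samples diluted with acetonitrile, then LC/MS/MS on C18 with acetonitrile/water–formic acid mobile phases in MRM mode. Concentration read off a standard curve.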

[33] = Plasma concentration in ICR mouse at 10 mg/kg, po administered via gavage and measured after 10 to 1440 mins by LC/MS/MS analysis; type: ADME, organism-based; conditions: in vivo, time 10-1440 min; in short: as §5
[34] = Cmax in ICR mouse at 10 mg/kg, po administered via gavage and measured after 30 mins by LC/MS/MS analysis; type: ADME, organism-based; set-up: route oral, dose 10 mg/kg, time 10-1440; conditions: in vivo, 0.5 h; in short: as §5
[35] = AUC(0 to infinity) in ICR mouse at 10 mg/kg, po administered via gavage and measured after 10 to 1440 mins by LC/MS/MS analysis; type: ADME, organism-based; set-up: route oral, dose 10 mg/kg, time 10-1440; conditions: in vivo; in short: as §5
[36] = Dose normalized AUC in ICR mouse at 10 mg/kg, po administered via gavage and measured after 10 to 1440 mins by LC/MS/MS analysis; type: ADME, organism-based; conditions: in vivo, time 10-1440 min; in short: as §5
[37] = MRT in ICR mouse at 10 mg/kg, po administered via gavage and measured after 10 to 1440 mins by LC/MS/MS analysis; type: ADME, organism-based; conditions: in vivo, time 10-1440 min; in short: as §5
[38] = Drug excretion in ICR mouse at 10 mg/kg, po administered via gavage and measured after 1440 mins by LC/MS/MS analysis; type: ADME, organism-based; conditions: in vivo, read-out: Drug excretion
Enterococcus faecium [39] = experiment: Antibacterial activity against Enterococcus faecium NR-31972 incubated for 18 to 20 hrs under aerobic condition by CLSI protocol based broth microdilution assay; type: functional; conditions: time hrs 18-20; in short: as §3

## CC(=O)Nc1nnc(S(N)(=O)=O)s1 [ACETAZOLAMIDE]
Enterococcus faecium [1]
  MIC: 2 µg/mL
Enterococcus faecium [2]
  MIC: 2 µg/mL
Enterococcus faecium [3]
  MIC: 2 µg/mL
Enterococcus faecalis [4]
  MIC: 2 µg/mL
Enterococcus faecium [5]
  MIC: 1 µg/mL
Enterococcus faecium [6]
  MIC: > 64 µg/mL
Enterococcus faecium [7]
  MIC: > 64 µg/mL
Enterococcus faecium [8]
  MIC: > 64 µg/mL
Enterococcus faecalis [9]
  MIC: > 64 µg/mL
Enterococcus faecium [10]
  MIC: > 64 µg/mL
Enterococcus faecium [11]
  Activity: Active
[12]
  Papp A→B: 0.19 ×10⁻⁶ cm/s
[13]
  Papp B→A: 0.77 ×10⁻⁶ cm/s
Enterococcus faecium [14]
  MIC: 0.5 µg/mL (≈ 2.25 µM)

## NS(=O)(=O)c1nnc(NC(=O)CCC2CCCCC2)s1
Enterococcus faecium [15]
  MIC: 7 ng/mL (≈ 0.022 µM)
Enterococcus faecium [16]
  MIC: 0.03 µg/mL (≈ 0.0942 µM)
Enterococcus faecium [17]
  MIC: 0.06 µg/mL (≈ 0.188 µM)
Enterococcus faecium [18]
  MIC: 0.015 µg/mL (≈ 0.0471 µM)
Enterococcus faecium [19]
  MIC: 0.015 µg/mL (≈ 0.0471 µM)
Enterococcus faecium [20]
  MIC: 0.03 µg/mL (≈ 0.0942 µM)
Enterococcus faecium [21]
  MIC: 0.03 µg/mL (≈ 0.0942 µM)
Enterococcus faecium [22]
  MIC: 0.015 µg/mL (≈ 0.0471 µM)
Enterococcus faecium [23]
  MIC: 7 ng/mL (≈ 0.022 µM)
Enterococcus faecalis [24]
  MIC: 0.03 µg/mL (≈ 0.0942 µM)
Enterococcus faecalis [25]
  MIC: 7 ng/mL (≈ 0.022 µM)
Enterococcus faecalis [26]
  Activity: Active
Enterococcus faecalis [27]
  Activity: Active
Caco-2
  Activity: Non-Toxic
[28]
  CC50 at 2 h: > 128 µg/mL
Enterococcus faecium [5]
  inhibition: Active
Enterococcus faecium [10]
  inhibition: inactive
Enterococcus faecium [11]
  Activity: Active
[29]
  solubility: 32.8 µM (≈ 10.4 µg/mL)
[12]
  Papp: 6.5 10^-6 cm/s
[13]
  Papp: 14.1 10^-6 cm/s
[30]
  Stabilty: 62%
[31]
  t1/2: 74 min
[32]
  Tmax: 30 min
[33]
  Cp: 184 ng/mL
[34]
  Cmax: 456 ng/mL
[35]
  AUC(0-inf): 562 ng·h/mL
[36]
  AUC/dose: 56 kg·ng·h/mL/mg
[37]
  MRT: 1.35 h
[38]
  dose excreted at 24 h: 100%
Enterococcus faecium [39]
  MIC: 0.015 µg/mL (≈ 0.0471 µM)

— ChEMBL document CHEMBL4725360, “Optimization of Acetazolamide-Based Scaffold as Potent Inhibitors of Vancomycin-Resistant Enterococcus” (J Med Chem, 2020)
